Shown are actives, neighbours in structure and some others; about 3.7% of the full set was active somewhere.
KCNQ1 block: blocks the human KCNQ1 potassium channel; P51787; CHO-K1 KCNQ1, FluxOR thallium flux fluorescence; hits give high values; B-score at 10 µM; hit rate 1.3% among 310,000;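 active = compounds whose thallium flux B-score, printed positive for inhibition, exceeds three library SD while starting fluorescence stays within three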;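 note: channel opened by potassium depolarization with thallium stimulus after 20 min compound exposure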
KCNQ1 pot: potentiates or activates the human KCNQ1 potassium channel; hit rate 0.35% among 310,000; P51787; B-score at 10 µM; CHO-K1 KCNQ1, thallium flux FluxOR fluorescence; hits give high values;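 active = fluorescence ratio B-score, a plate-corrected score, at least three library SD, with initial intensity B-score within 5 SD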
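Schedule – 37 °C overnight plating, 90-min dark dye load, 20-min compound pretreatment · System – stable KCNQ1 CHO-K1 line · Probe or stimulus – thallium- and potassium-containing depolarizing buffer · Measured by – kinetic FluxOR fluorescence, 10 s baseline plus 110 s post-stimulus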
Kir21 block: inhibitors of mouse Kir2.1 inward-rectifier potassium channel; P35561; HEK293-Kir2.1, FluxOR thallium flux fluorescence; hits give low values; hit rate 0.85% among 310,000; B-score at 10 µM;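 active = fluorescence ratio B-score at or below minus 3 SD of library scores, with starting-brightness B-score within 2 SD, cut at about -4.2 in these data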;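 note: channel flux triggered by added potassium and thallium sulfate stimulus; B-score of peak minus minimum fluorescence over baseline after thallium stimulus; more negative B-score means stronger Kir2.1 block with less thallium influx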
hERG protect: hERG (human) protection from proarrhythmic block; CHO-hERG, FluxOR thallium flux, dofetilide IC70 present; hit rate 0.51% among 310,000; AID 1511; activation (rescue from dofetilide block), less the hit threshold, % at 10 µM;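 active = activation above the mean of controls blocked by dofetilide plus 5 SD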;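 note: thallium influx through hERG after potassium depolarization seen as dye fluorescence rise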
Target sequence (Q12809 whole entry, looked up): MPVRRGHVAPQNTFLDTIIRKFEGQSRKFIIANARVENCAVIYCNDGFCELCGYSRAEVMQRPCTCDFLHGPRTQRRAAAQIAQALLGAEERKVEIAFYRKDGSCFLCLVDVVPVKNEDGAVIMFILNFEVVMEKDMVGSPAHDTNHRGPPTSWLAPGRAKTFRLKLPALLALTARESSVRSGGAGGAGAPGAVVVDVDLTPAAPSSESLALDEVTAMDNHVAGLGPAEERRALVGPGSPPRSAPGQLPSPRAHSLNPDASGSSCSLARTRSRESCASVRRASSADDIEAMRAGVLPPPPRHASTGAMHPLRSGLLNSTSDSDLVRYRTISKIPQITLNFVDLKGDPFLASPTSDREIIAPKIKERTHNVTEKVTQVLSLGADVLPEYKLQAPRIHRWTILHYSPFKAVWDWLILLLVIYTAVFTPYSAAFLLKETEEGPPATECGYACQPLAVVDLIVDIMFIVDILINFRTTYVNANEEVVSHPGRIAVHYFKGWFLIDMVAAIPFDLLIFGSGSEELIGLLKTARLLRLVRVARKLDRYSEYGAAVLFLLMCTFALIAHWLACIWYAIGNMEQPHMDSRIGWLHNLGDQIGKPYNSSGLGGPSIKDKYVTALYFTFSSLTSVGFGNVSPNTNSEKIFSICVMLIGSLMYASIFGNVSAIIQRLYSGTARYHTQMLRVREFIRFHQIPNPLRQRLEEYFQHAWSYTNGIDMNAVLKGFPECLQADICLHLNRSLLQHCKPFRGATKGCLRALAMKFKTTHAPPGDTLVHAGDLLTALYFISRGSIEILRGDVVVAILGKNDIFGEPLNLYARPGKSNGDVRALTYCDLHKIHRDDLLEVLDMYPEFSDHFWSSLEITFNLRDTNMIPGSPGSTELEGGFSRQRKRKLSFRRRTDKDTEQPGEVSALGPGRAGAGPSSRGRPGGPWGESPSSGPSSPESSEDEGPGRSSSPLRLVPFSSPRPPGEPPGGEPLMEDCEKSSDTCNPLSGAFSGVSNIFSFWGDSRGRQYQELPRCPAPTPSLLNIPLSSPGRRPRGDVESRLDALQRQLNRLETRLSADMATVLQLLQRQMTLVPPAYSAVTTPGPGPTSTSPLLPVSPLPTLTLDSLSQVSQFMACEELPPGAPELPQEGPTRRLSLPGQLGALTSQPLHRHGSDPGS
KCNK3 inh: human KCNK3 channel inhibition, primary screen. O14649. CHO-KCNK3 thallium flux, FluxOR fluorescence; hits give low values. B-score at 10 µM. hit rate 0.84% among 340,000. AID 602410;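 active = B-score under library mean minus 4 SD, starting fluorescence ratio at most library mean plus 5 SD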;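 note: more negative B-score means stronger inhibition of thallium flux through KCNK3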
KCNK9 block: inhibitors of human KCNK9 two-pore domain potassium channel | hit rate 1.2% among 310,000 | Q9NPC2 | B-score at 10 µM | HEK293 KCNK9, FluxOR thallium flux fluorescence; hits give low values;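 active = ratio B-score over 3 SD below the library mean, with starting fluorescence within 5 SD of its mean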;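 note: negative B-score means less thallium flux so channel inhibition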
Numbers without * were called inactive; i = inactive; nt = no result shown.

SMILES | KCNQ1 block | KCNQ1 pot | Kir21 block | hERG protect | KCNK3 inh | KCNK9 block
O=C(CNC(=O)c1cc(-c2ccccc2)nn1-c1ccccc1)Nc1ccccc1Br | nt | nt | nt | nt | i | nt
Clc1ccc(OCCOCCN2CCCCC2)c(Br)c1 | i | i | -2.1 | -14 | i | i
COc1ccccc1OCc1nn[nH]n1 | i | i | -0.6 | 1 | i | i
O=c1c2ccccc2nc(-c2ccc(Cl)c(Cl)c2)n1O | i | 37* | 0.59 | 21* | i | i
CC(C)Oc1cccc(C(=O)C2CCCN(C(=O)c3cncs3)C2)c1 (configuration not stated) | i | i | 0.03 | -7 | i | i
COc1ccc(N2CCN(CC(O)COCCOc3ccc(Br)cc3)CC2)cc1 (configuration not stated) | i | i | -4.3* | -12 | i | i
CCCN(CCC)C(=O)CCS(=O)(=O)c1cccc2nsnc12 | i | i | -4.5* | -2 | i | i
CCOC(=O)c1cnc(SC)nc1Sc1ccccc1Cl | 6* | i | -0.75 | -10 | i | i
Cc1ccc(CN2CCCN(Cc3ccc(F)cc3Cl)S2(=O)=O)cc1 | i | i | 0.96 | -5 | i | i
O=c1[nH]n(-c2ccccc2)c(=O)cc1Cl | nt | nt | nt | nt | i | nt
O=C(N/N=C\c1c(O)ccc2ccccc12)c1ccc(O)cc1 | i | i | -0.08 | -9 | i | i
COc1ccc(NC(=S)NC(=O)c2ccc(Br)o2)cc1 | i | 17* | 0.6 | 9.4* | i | i
Cc1cc(=O)oc2cc(OC(=O)C3CCN(C(=O)c4ccc(F)cc4)CC3)ccc12 | i | i | 0.73 | -11 | i | i
CCOC(=O)c1ccc(Oc2cc(C)nc(SC)n2)cc1 | i | i | -1.6 | 5.5* | i | i
C=CCn1c(=S)[nH]c2sc3c(c2c1=O)CCC3 | i | i | 1.1 | 16* | i | i
CCc1c(C)nc2ccc(Br)cc2c1SCCC#N | i | i | -1.3 | -14 | i | i
c1ccc(CNCCC(Cc2ccccc2)c2ccco2)cc1 (configuration not stated) | i | i | -12* | -14 | i | i
CC12CCC(C(=O)N(CSC(=S)N/N=C\c3ccccc3)C1=O)C2(C)C (configuration not stated) | i | 15* | 0.07 | 1 | i | i
O=C(Nc1cccc(NC(=O)c2ccc(-c3cccc(Br)c3)o2)c1)c1ccco1 | i | i | -0.96 | -27 | i | -12*
Cc1ccc(S(=O)(=O)N/N=C/c2cccc(OC3CSC3)c2)cc1 | i | i | 0.61 | -8 | i | i
O=C(c1c(F)cccc1F)N1CCN(CCOc2ccccc2)CC1 | i | i | 0.57 | -10 | i | i
CCOC(=O)c1c(C)nc2sc3c(=O)n(-c4ccc(C)cc4)cnc3c2c1-c1ccc(OC)cc1 | i | i | 0.7 | -5 | i | i
Cc1ccc(NC(=O)c2sc3ncnc(N4CCN(c5ccccn5)CC4)c3c2C)c(C)c1 | i | i | 1 | -21 | i | i
CCCOc1ccc(C(=O)NNC(=S)NC(=O)c2ccco2)cc1 | i | 12* | -0.62 | 18* | i | i
CCc1ccc(NC(=O)CCNS(=O)(=O)c2cccc3nonc23)cc1 | i | i | 0.06 | -3 | i | i
SMILES | KCNQ1 block | KCNQ1 pot | Kir21 block | hERG protect | KCNK3 inh | KCNK9 block
Cc1ccc(C(=O)C2CCN(C(=S)NCCCOC(C)C)CC2)cc1 | i | i | 1.1 | -11 | i | i
O=C(CNS(=O)(=O)c1ccc(F)cc1)N1CCN(c2ccccc2)CC1 | i | i | -0.51 | -3 | i | i
O=C(c1cnn2c(C(F)(F)F)cc(-c3cccs3)nc12)N1CCN(C(c2ccccc2)c2ccccc2)CC1 | 6* | i | 0.88 | -12 | i | i
CCn1c2ccccc2c2cc(N=C3SC(CC(=O)Nc4ccccc4OC)C(=O)N3CCOC)ccc21 (configuration not stated) | i | i | 1.9 | -4 | i | -7.1*
Cc1ccccc1OCC(=O)Nc1cc(S(=O)(=O)N2CCCCC2)ccc1N1CCN(C)CC1 | i | i | 0.04 | -8 | i | i
CCC(NC(=O)c1[nH]c(C)c(C(C)=O)c1C)c1ccc(Br)cc1 (configuration not stated) | 6* | i | -0.32 | -12 | i | i
Cc1ccc(C)c(OCC(O)CN2CCc3ccccc3C2)c1C (configuration not stated) | i | i | -5.7* | -11 | i | i
CCN(Cc1ccncc1)Cc1cn(C)nc1-c1ccc(Oc2ccccc2)cc1 | 6* | i | -1.4 | -14 | i | i
Cc1snnc1C(=O)NC(=S)Nc1ccccc1 | i | 9* | 0.1 | 11* | i | i
C=CCn1c(=N)n(CC(=O)c2ccc(Br)cc2)c2ccccc21 | i | i | 0.45 | -14 | i | i
CC(C)CC(=O)N1CCC(N(CCc2ccccc2)Cc2ccccc2)CC1 | i | i | -3.8 | -11 | i | i
Cc1ccc(NC(=O)CN(c2cc(C)cc(C)c2)S(=O)(=O)c2c(C)noc2C)nc1 | i | i | -1 | -4 | i | i
CC/C(=N\NC(=S)Nc1cc(C)ccc1C)c1ccc(OC(F)F)cc1 | i | i | -0.01 | 0 | i | i
C=CCn1c(SCC(=O)Nc2cccc(S(N)(=O)=O)c2)nnc1C1CCCCC1 | nt | nt | nt | nt | i | nt
Nc1cc(=O)[nH]c(SCC(=O)N2CCN(S(=O)(=O)c3ccc4ccccc4c3)CC2)n1 | i | i | -2.6 | -5 | i | i
COc1ccc(NC(=O)[C@H](C)NC(=O)[C@@H]2Cc3ccccc3CN2C(=O)OC(C)(C)C)cc1 | i | i | -0.05 | -8 | i | i
NC(=O)c1cccc(N=Cc2cc(Cl)cc(Cl)c2O)c1 | i | 10* | 0.09 | 6.5* | i | i
Cc1onc(-c2ccccc2)c1-c1csc(N/N=C/c2ccccc2Cl)n1 | 9* | i | 1.9 | -7 | i | i
Cc1ccsc1/C=C/C1=Cc2c(sc(NC(=O)CSc3n[nH]c(N)n3)c2C#N)C(C)(C)C1 | 8* | i | -1.4 | -17 | i | i
COc1cc(-c2nc(C(=O)NC3CCCCC3)cc3c2[nH]c2ccccc23)cc(OC)c1OC | i | i | 0.57 | -11 | i | i
CCOC(=O)C(=CNc1ccc(Oc2cccnc2)nc1)C(=O)OCC | i | i | 0.2 | 4.6* | i | i
CCNC(=O)NC(=O)C(C)OC(=O)C(C)(C)Oc1ccc(Cl)cc1 (configuration not stated) | i | i | -5.3* | 1 | i | i
O=C(COC(=O)c1ccc[nH]c1=O)NCCCc1ccccc1 | nt | nt | nt | nt | i | nt
